# Bioassay records as filed in PubChem.
# A selection: hits, their analogues and other compounds. The true share with any hit is near 3.1%.
# GPR7 antag – antagonists of human GPR7 (neuropeptides B/W receptor 1). P48145. GPR7-expressing cells, fluorescence antagonist assay. inhibition, % at 4.4 µM. 290,000 tested, 1.1% active. AID 1861; in the data active = inhibition above about 16%, passing the limit was not always enough;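 note: cells stimulated with the agonist NPW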
# Target sequence (P48145 whole entry, looked up): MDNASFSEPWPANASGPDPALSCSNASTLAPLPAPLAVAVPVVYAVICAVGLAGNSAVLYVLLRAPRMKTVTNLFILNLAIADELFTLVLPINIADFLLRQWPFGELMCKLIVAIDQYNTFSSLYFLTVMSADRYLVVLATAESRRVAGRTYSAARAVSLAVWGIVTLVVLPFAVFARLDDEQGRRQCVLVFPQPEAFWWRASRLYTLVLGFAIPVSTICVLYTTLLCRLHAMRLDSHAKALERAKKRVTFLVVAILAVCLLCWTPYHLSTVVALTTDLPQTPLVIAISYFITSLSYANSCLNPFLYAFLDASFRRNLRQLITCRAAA
# GalR3 antagonist – antagonists of human GalR3; O60755; HEK293 GalR3-CNG cAMP membrane potential fluorescence; galR3 body fused to GalR1 C-terminus; inhibition, % at 3 µM; 360,000 tested, 0.44% active; AID 651719;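 active = inhibition above the screen-wide average plus 3 SD, cut at about 13% in these data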;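 note: forskolin and galanin both at EC90 stimulate the cells; cAMP rise reported by CNG channel membrane potential dye signal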
# OX1R antag-1 – antagonists of human orexin 1 receptor; O43613; CHO/OX1R cells, Fluo-8 calcium fluorescence, orexin A; inhibition, % at 5 µM; 330,000 tested, 0.43% active;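 active = inhibition above its plate's threshold, mean inhibition of all tested compounds on the plate plus 3 SD, cut at about 37% in these data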
# CHO parental Ca – counter-screen for OX1R antagonists: effect in parental CHO cells; 330,000 tested, 0.63% active; inhibition, % at 5.6 µM; AID 463079; parental CHO-K1, ATP-induced calcium, Fluo-8 fluorescence;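 active = inhibition above that plate's mean sample inhibition plus 3 SD, cut at about 26% in these data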
#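 Test system: untransfected parental CHO cell line; also added: ATP stimulus; dosing: 5.6 µM, single dose; signal: calcium-sensitive Fluo-8 fluorescence; measure: percent inhibition of ATP-evoked calcium rise, normalized to controls; benchmarks: low control ATP plus DMSO, high control DMSO only; replication: one well per compound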
# OX1R antag-2 – antagonists of human orexin 1 receptor (OX1R); O43613; OX1R-expressing cells, FRET antagonist read-out; inhibition, % at 6.6 µM; 330,000 tested, 1.8% active; AID 485270; in the data active = inhibition mostly above about 38%, no sharp cut-off; inactive = mostly below about 40%
# Hits are given with their value; i = inactive; nt = not tested or not shown.
SMILES,GPR7 antag,GalR3 antagonist,OX1R antag-1,CHO parental Ca,OX1R antag-2
CC[C@]12c3[nH]c4cc(-c5ccco5)ccc4c3CCN1C(=O)[C@@H](CC(=O)NC/C=C(\C)CCC=C(C)C)C[C@@H]2C(=O)N1CCN(C(=O)C2CC2)CC1,nt,i,i,i,i
NNC(=O)c1sccc1OCc1ccc(Cl)cc1Cl,19.8,i,i,i,i
O=c1[nH]c2cc3c(cc2cc1CN(Cc1ccc2c(c1)OCO2)Cc1nnnn1CC1CCCO1)OCO3 (centres undefined),i,i,i,i,49
CC(OC(=O)c1ccccc1Nc1ccc(SC(F)F)cc1)C(N)=O (centres undefined),i,i,i,47,i
CCNS(=O)(=O)c1ccc(NC(=S)NCc2ccco2)cc1,i,i,i,i,i
CC(C)(C)c1ccc(S(=O)(=O)NC(=O)C2(C)CCN2C(=O)c2cccc3ccccc23)cc1 (centres undefined),nt,i,nt,nt,nt
Cc1ccc(OCC(=O)NNC(=O)c2cc3ccccc3o2)cc1C,i,i,i,49,i
Cc1cc(CNC(=O)Cc2c(F)cccc2Cl)nn1C,19,nt,i,i,i
O=C(NCCn1cc(SCc2ccc(F)cc2)c2ccccc21)c1ccccc1F,i,nt,i,71.1,i
NNC(=O)c1ccc(COc2ccc3ccccc3c2)o1,i,i,i,i,i
C/C(N)=C(/C#N)C(=O)CSc1nnnn1-c1ccc(C)cc1,15.3,i,i,i,i
O=S1(=O)N[C@@H](Cc2ccccc2)COc2cccc(N3CCC[C@@H]3CO)c21,nt,i,nt,nt,nt
Cc1ccc(CNC(=O)C2CCCN(S(=O)(=O)c3cnc[nH]3)C2)cc1 (centres undefined),i,i,i,i,i
O=S(=O)(Nc1ccc(-c2csc(-c3ccccc3)n2)cc1)c1ccc(F)cc1,i,i,i,i,i
CCCCOc1ncnc2c1[nH]c1ccc(C)cc12,i,i,i,56,i
COC(=O)c1cc(NC(=O)c2ccc(-c3ccccc3)cc2)ccc1Cl,i,i,i,i,i
Cc1ccccc1OCc1nnc(SCC(=O)O)n1Cc1ccccc1,i,i,i,i,i
Cc1ccc2nc(SCC(=O)c3ccc(Cl)s3)[nH]c2c1,i,i,i,i,56.4
O=C(CSc1nnc(-c2cccs2)n1Cc1ccccc1)NCc1ccc2c(c1)OCO2,i,i,i,i,62.0
Cc1noc(C)c1COc1cccc(C(=O)OC(C)C(=O)Nc2ccc3c(c2)OCO3)c1 (centres undefined),19.4,i,i,i,i
CC(=O)N1CCc2c(sc(NC(=O)C3CCCN3S(=O)(=O)c3cccs3)c2C(N)=O)C1 (centres undefined),nt,i,i,i,38.8
COC(=O)C(Cc1ccc(OC(=O)c2ccc(C)cc2)cc1)N1Cc2ccccc2C1=O (centres undefined),i,nt,i,44,i
O=[N+]([O-])c1ccc2nc(/C=C/c3ccc(Cl)cc3)[nH]c2c1,i,i,i,29.4,76.6
COC(=O)/C(=C(O)\C=C\c1ccccc1[N+](=O)[O-])c1nc2ccccc2[nH]1,i,i,i,i,56
Cc1ccc2c(c1)-c1c(cnn1CC(=O)N1CCCN(Cc3ccccc3F)C1)CO2,i,nt,i,i,43.2
SMILES,GPR7 antag,GalR3 antagonist,OX1R antag-1,CHO parental Ca,OX1R antag-2
O=C(Nc1ccccc1F)c1csc([C@@H]2C[C@H](O)[C@@H](CO)O2)n1,nt,i,nt,nt,nt
Cc1nc(/N=C(\N)NC(=O)c2ccccc2)nc2ccccc12,i,nt,i,i,72
O=C(NCC(c1ccc(F)cc1)N1CCOCC1)c1ccc([N+](=O)[O-])o1 (centres undefined),nt,i,i,i,48
COc1ccc(N/C=C2\CCc3ccccc3C2=O)cc1,i,i,i,i,38.6
COc1ccc(CNC(=O)Nc2cc(C)cc(C)c2)cc1,i,i,i,i,i
Cc1cccc(NC(=O)c2cc(S(=O)(=O)N3CCCCC3)c[nH]2)c1,nt,i,nt,nt,nt
O=S1(=O)c2ccc(Br)cc2OC2CCCN1C2 (centres undefined),nt,i,nt,nt,nt
CC(C)(C)c1ccc(C(=O)NCC2CCCN2S(=O)(=O)c2ccccc2)cc1 (centres undefined),nt,i,i,i,i
COc1cc(NCc2ccccc2O)c2ncccc2c1,i,i,nt,nt,nt
O=C(CC1SC(=Nc2ccccc2)N(CCCO)C1=O)Nc1ccc(Cl)cc1 (centres undefined),i,nt,77.0,65.7,i
Cc1ccc(Cn2c(=N)c(C(=O)NCC3CCCO3)cc3c(=O)n4ccccc4nc32)cc1 (centres undefined),i,i,i,i,56.2
COc1ccc(C=NNc2nc3ccccc3s2)cc1,nt,i,nt,nt,nt
CC(=O)NNC(=O)c1cc2sccc2s1,i,i,i,i,i
Cc1nc2cc(C(=O)O)ccc2n1-c1ccc(F)cc1F,i,i,i,i,i
